# Assay results: ChEMBL document CHEMBL4020707, “Exploring the influence of indololactone structure on selectivity for binding to the C1 domains of PKCα, PKCε, and RasGRP” (Bioorg Med Chem, 2017)
# What was measured:
# [1] = species on record: Homo sapiens; experiment: Selectivity index, ratio of Ki for PKCalpha (unknown origin) to Ki for RasGRP1 (unknown origin)
# [2] = molecular target: T1, RAS guanyl-releasing protein 1 (Homo sapiens, UniProt O95267); experiment: Displacement of [20-3H]phorbol 12,13-dibutyrate from RasGRP1 (unknown origin) in the presence of porcine brain phosphatidylserine by scintillation counting
# T1 sequence (O95267 whole entry): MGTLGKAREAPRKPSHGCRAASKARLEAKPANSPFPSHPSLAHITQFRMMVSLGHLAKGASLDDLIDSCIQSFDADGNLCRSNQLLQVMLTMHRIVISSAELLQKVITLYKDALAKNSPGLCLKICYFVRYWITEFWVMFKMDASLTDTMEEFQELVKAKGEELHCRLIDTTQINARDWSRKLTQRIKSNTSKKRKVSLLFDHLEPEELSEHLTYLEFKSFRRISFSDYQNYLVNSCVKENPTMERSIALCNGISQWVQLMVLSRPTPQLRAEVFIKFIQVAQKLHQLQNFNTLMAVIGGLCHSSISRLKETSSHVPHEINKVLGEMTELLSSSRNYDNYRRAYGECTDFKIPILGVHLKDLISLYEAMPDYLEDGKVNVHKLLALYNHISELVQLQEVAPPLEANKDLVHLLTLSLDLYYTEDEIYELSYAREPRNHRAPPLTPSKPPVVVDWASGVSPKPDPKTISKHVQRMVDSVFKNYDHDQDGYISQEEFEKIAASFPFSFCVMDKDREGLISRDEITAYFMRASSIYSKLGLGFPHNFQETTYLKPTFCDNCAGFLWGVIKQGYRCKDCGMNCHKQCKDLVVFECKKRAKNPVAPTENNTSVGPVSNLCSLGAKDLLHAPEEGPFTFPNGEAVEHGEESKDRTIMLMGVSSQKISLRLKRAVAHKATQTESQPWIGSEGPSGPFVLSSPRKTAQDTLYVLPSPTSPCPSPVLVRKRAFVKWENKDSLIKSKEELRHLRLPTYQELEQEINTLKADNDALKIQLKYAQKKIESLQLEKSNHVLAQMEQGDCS
# Procedure, shortened: (§1)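 Competitive binding against bound [20-3H]PDBu with 100 μg/ml phosphatidylserine present. Each curve used six ligand concentrations, each measured in triplicate. IC50 was obtained by least-squares fit of a theoretical sigmoidal competition curve. Ki was calculated from IC50 after correcting for competition by [3H]PDBu. Values are mean ± SE of at least three independent experiments.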
# [3] = molecular target: T2, Protein kinase C epsilon type (Homo sapiens, UniProt Q02156); experiment: Displacement of [20-3H]phorbol 12,13-dibutyrate from PKCepsilon (unknown origin) in the presence of porcine brain phosphatidylserine by scintillation counting; procedure, shortened: as §1
# T2 sequence (Q02156 whole entry): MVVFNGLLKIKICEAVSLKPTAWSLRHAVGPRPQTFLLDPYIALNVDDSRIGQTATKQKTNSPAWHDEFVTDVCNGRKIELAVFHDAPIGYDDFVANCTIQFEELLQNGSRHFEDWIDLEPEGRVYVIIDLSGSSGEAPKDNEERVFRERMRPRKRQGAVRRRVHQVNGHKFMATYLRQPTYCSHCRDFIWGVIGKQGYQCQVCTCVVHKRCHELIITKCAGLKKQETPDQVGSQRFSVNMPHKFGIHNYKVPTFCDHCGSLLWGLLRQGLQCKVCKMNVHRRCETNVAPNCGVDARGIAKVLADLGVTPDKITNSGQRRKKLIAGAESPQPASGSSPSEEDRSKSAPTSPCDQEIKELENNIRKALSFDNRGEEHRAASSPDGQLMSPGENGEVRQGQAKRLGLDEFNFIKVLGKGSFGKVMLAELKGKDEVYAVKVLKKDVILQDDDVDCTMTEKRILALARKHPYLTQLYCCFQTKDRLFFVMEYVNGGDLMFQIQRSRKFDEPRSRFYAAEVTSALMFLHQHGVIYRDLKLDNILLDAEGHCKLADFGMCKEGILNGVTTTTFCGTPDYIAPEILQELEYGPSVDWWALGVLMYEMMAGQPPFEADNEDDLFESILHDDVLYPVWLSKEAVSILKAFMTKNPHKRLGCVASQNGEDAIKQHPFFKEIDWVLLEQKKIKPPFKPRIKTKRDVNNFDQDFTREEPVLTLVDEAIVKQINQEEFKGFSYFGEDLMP
# [4] = molecular target: Protein kinase C alpha type (Homo sapiens, UniProt P17252); experiment: Displacement of [20-3H]phorbol 12,13-dibutyrate from PKCalpha (unknown origin) in the presence of porcine brain phosphatidylserine by scintillation counting; procedure, shortened: as §1
# [5] = species on record: Homo sapiens; experiment: Selectivity index, ratio of Ki for PKCalpha (unknown origin) to Ki for PKCepsilon (unknown origin)
# [6] = species on record: Homo sapiens; experiment: Selectivity index, ratio of Ki for PKCepsilon (unknown origin) to Ki for RasGRP1 (unknown origin)
Ratio Ki [1],Ki [2],Ki [3],Ki [4],Ratio Ki [5],Ratio Ki [6],SMILES
3.7,0.0226 µM,0.055 µM,0.0831 µM,1.5,2.4,CC(C)CC(C/C=C1/CC(CO)(COC(=O)c2cn(C)c3ccccc23)OC1=O)CC(C)C (stereo not drawn)
3.8,0.133 µM,0.295 µM,0.504 µM,1.7,2.2,CCCC(/C=C1\CC(CO)(COC(=O)c2cn(C)c3ccccc23)OC1=O)CCC (stereo not drawn)
5.1,0.0226 µM,0.131 µM,0.116 µM,0.89,5.8,Cc1ccc(C#Cc2ccc(C=C3CC(CO)(COC(=O)c4cn(C)c5ccccc45)OC3=O)cc2)cc1 (stereo not drawn)
1.08,0.666 µM,0.301 µM,0.698 µM,2.3,0.45,CC(C)=C1CC(CO)(COC(=O)c2cn(C)c3ccccc23)OC1=O (stereo not drawn)
6.5,0.04 µM,0.119 µM,0.257 µM,2.2,3,Cc1ccc(C#Cc2ccc(/C=C3\CC(CO)(COC(=O)c4cn(C)c5ccccc45)OC3=O)cc2)cc1 (stereo not drawn)
1.7,0.0633 µM,0.0596 µM,0.106 µM,1.8,0.94,CCCCCCCCC/C=C1\CC(CO)(COC(=O)c2cn(C)c3ccccc23)OC1=O (stereo not drawn)
2.3,0.0313 µM,0.0273 µM,0.073 µM,2.7,0.87,CC(C)CC(C/C=C1\CC(CO)(COC(=O)c2cn(C)c3ccccc23)OC1=O)CC(C)C (stereo not drawn)
22,0.00058 µM,0.031 µM,0.0129 µM,0.42,53,CCCC(CCC)C(=O)OCC1(CO)C/C(=C\c2cn(C)c3ccccc23)C(=O)O1 (stereo not drawn)
